A selection: hits, their analogues and other compounds. The true share with any hit is near 6.4%.
Tb MetRS inh: Trypanosoma brucei MetRS inhibition; purified T. brucei MetRS, ATP depletion, Kinase-Glo luminescence; AID 624268; inhibition, % at 11.9 µM; 360,000 compounds, 0.4% hits;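 active means inhibition above a per-plate cutoff of the control wells' mean inhibition plus 3 SD, cut at about 5.5% in these data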
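assay system = parasite MetRS enzyme | timing = 15 min preincubation, 2 h reaction, all 25 °C | evaluation = percent inhibition relative to median high and low control wells | medium = HEPES buffer containing pyrophosphatase, BSA, spermine, DTT | compound = single dose, 11.9 µM final nominal, 0.9% final DMSO | detection = Kinase-Glo luminescence, ATP depletion format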
EBV gp42 block: EBV gp42 inhibition; Q1HVG2; Fluorescence polarization binding assay, mP read-out; inhibition, % (tested at 21.74 µM); 220,000 compounds, 0.42% hits; in the data active means inhibition above about 50%
Target sequence (Q1HVG2 whole entry, looked up): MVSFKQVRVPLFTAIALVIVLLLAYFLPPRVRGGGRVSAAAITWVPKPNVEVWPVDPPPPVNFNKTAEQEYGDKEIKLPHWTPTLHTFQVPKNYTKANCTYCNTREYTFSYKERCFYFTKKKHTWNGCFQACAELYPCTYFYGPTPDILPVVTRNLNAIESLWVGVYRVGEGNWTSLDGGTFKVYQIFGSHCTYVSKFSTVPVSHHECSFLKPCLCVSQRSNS
CHOP inhibitor: inhibitors of CHOP induction in ER stress response. CHO-K1 CHOP-promoter luciferase, tunicamycin-induced, 15-18 h. inhibition, % at 10 µM. 220,000 compounds, 3.8% hits. AID 2732;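 active means compounds that reduced the stress-induced luciferase reporter signal by more than about 70% of percent inhibition, limit read from the data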
MPTP inh: blocks calcium-induced mitochondrial swelling. inhibition, % at 10 µM. isolated mouse mitochondria, Ca2+ swelling absorbance, 30 min. AID 602449. 360,000 compounds, 1.4% hits;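 active means inhibition of 50% or more, scaled per plate between neutral and stimulator controls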
GRIN3A LBD mod: modulators (binders) of human NR3A ligand-binding domain. NR3A LBD differential scanning fluorimetry, Tm shift; 0% = protein alone, 100% = glycine-bound protein. Tm shift relative to glycine control, % at 25 µM. AID 1259313. 340,000 compounds, 2.5% hits;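 active means melting temperature shift of at least 10% of the positive control shift, at one fixed dose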
WT yeast gro inh: growth inhibition of WT yeast, mitochondrial fusion screen | mitochondrial fusion phenotypic screen, WT strain | inhibition, % at 10 µM | 190,000 compounds, 2.1% hits | AID 1362; in the data active means inhibition above about 58%; tested in S. cerevisiae
Each line names hits and unclear results; the compound was inactive in the other large screens.

CCOC(=O)C1CCCN(C(=O)CN2C(=O)/C(=C/c3ccc(OC)cc3)Oc3ccccc32)C1 (stereo not given)	WT yeast gro inh 59
COCCCN1C(=O)C(CC(=O)NC(c2ccccc2)c2ccccc2)CC(C(=O)N(C)C)=C1C (stereo not given)	none (no result: EBV gp42 block, CHOP inhibitor, GRIN3A LBD mod, WT yeast gro inh)
CCOc1cc(/C=N/NC(N)=O)cc(Br)c1OCc1ccccc1F	none
Cc1ccc(C(=O)NC(=S)Nc2cccc(NC(=O)c3ccccc3)c2)cc1[N+](=O)[O-]	GRIN3A LBD mod 19
CCN(C[C@H]1N[C@@](C)(C(=O)OC)[C@H]2C(=O)N(C)C(=O)[C@@H]12)S(=O)(=O)c1ccc(F)cc1	none (no result: EBV gp42 block, CHOP inhibitor, WT yeast gro inh)
Cc1ccc(OCC(=O)NC(=S)Nc2ccccn2)c(Br)c1	none (no result: EBV gp42 block, CHOP inhibitor, WT yeast gro inh)
COc1ccc(NC(=O)CN(C)C(=O)c2cc(-c3ccc(Cl)cc3)nc3ccccc23)cc1	GRIN3A LBD mod 14 (no result: EBV gp42 block, CHOP inhibitor, WT yeast gro inh)
CC1=CC(c2ccccc2)n2nc(NC(=O)CCCC(=O)O)nc2N1 (stereo not given)	none (no result: EBV gp42 block, CHOP inhibitor, WT yeast gro inh)
COc1ccc(OCCCC(=O)Nc2ccc3c(c2)OCCO3)cc1	none
C=CCn1c(N/N=C/c2ccc(O)cc2)nc2ccccc2c1=O	GRIN3A LBD mod 12
CC1=NN(c2ccc(C(=O)O)cc2)C(=O)/C1=C\c1ccc(OC(=O)c2cccs2)cc1	GRIN3A LBD mod 14
Cc1ccc(SCCNC(=S)Nc2ccccc2)cc1	WT yeast gro inh 74
CCOCCCn1c(=NC(=O)c2cccs2)c(C#N)cc2c(=O)n3cccc(C)c3nc21	EBV gp42 block 54 (no result: WT yeast gro inh)
O=c1cc(-c2ccccc2)nc2cc(-c3ccco3)[nH]n12	GRIN3A LBD mod 10.3 (no result: WT yeast gro inh)
O=C(Nc1ccc2ccccc2c1)c1ccc(Br)o1	none (no result: EBV gp42 block, CHOP inhibitor, WT yeast gro inh)
NC(=O)c1ncn([C@@H]2O[C@H](CNCc3cnc(N4CCOCC4)nc3)[C@@H](O)[C@H]2O)n1	GRIN3A LBD mod 13 (no result: EBV gp42 block, CHOP inhibitor, WT yeast gro inh)
Cc1n[nH]c(C)c1CN(C)C(=O)c1cc(COc2ccc(F)c(F)c2)on1	none (no result: EBV gp42 block, CHOP inhibitor, WT yeast gro inh)
COc1ccc(NC(=O)c2ccc(CNS(=O)(=O)c3cccc(OC)c3)cc2)cc1	none
O=C(N/N=C/c1cccc(F)c1)c1ccc(Cl)cc1	none
O=C(CCc1ccccc1)Nc1cccc(NC(=O)CCc2ccccc2)c1	CHOP inhibitor 72.3
CCOC(=O)c1c(NC(=O)CN2CCCCC2)sc2c1CCCC2O (stereo not given)	CHOP inhibitor 86
CC(=O)Nc1ccc(C=NNc2ccc(S(=O)(=O)Nc3ccccc3C(=O)O)cc2[N+](=O)[O-])cc1	GRIN3A LBD mod 22 (no result: EBV gp42 block, CHOP inhibitor, WT yeast gro inh)
CC1(C)CC(=O)C=C(c2ccc(-c3ccc4[nH]ccc4c3)cc2)C1=O	none (no result: EBV gp42 block, CHOP inhibitor, GRIN3A LBD mod, WT yeast gro inh)
Cc1ccc(NC(=O)CCNS(=O)(=O)c2cccc3nonc23)cc1	CHOP inhibitor 75
CCn1nc(C)c(/C=N/NC(=S)Nc2ccc(Cl)cc2Cl)c1C	none
CCCN(CCC)Cc1c(C(=O)N/N=C/C(C)=C\c2ccccc2)nnn1-c1nonc1N	none (no result: EBV gp42 block, CHOP inhibitor, WT yeast gro inh)
FC(F)(F)c1cc(-c2cccs2)nc(-n2cc(Cl)cn2)n1	CHOP inhibitor 85
CCCn1nnc(NC(=O)c2ccc(-c3cccc(Cl)c3)o2)n1	WT yeast gro inh 74
NS(=O)(=O)c1ccc(NC(=S)NC(=O)c2cccs2)cc1	none (no result: WT yeast gro inh)
O=C(Nc1cc(C(F)(F)F)ccc1N1CCOCC1)c1ccncc1	none (no result: EBV gp42 block, CHOP inhibitor, WT yeast gro inh)
COc1ccc(-n2c(C)nc3c(cnn3-c3ccc(Cl)cc3)c2=O)cc1	CHOP inhibitor 83
CCOC(=O)c1ccc(NC(=O)Nc2c(C)n(C)n(-c3ccccc3)c2=O)cc1	none (no result: EBV gp42 block, CHOP inhibitor, WT yeast gro inh)
O=C(N/N=C/c1cccc(Cl)c1Cl)Nc1ccccc1	CHOP inhibitor 71
CCc1nc2ccccc2c(C(=O)OCC(=O)Nc2ccc(S(=O)(=O)N3CCOCC3)cc2)c1C	CHOP inhibitor 74.4
CSc1ccc(OC2CCCCC2NS(=O)(=O)c2ccc(Cl)cc2)cc1 (stereo not given)	WT yeast gro inh 73.9
CC(=O)Nc1ccc2c(c1)C(=O)c1cccc(C(=O)O)c1-2	GRIN3A LBD mod 14.0 (no result: EBV gp42 block, CHOP inhibitor, WT yeast gro inh)
COc1ccccc1N1CCN(C(CNS(C)(=O)=O)c2cccnc2)CC1 (stereo not given)	none
Fc1ccc(CO/N=C/C2=C(Cl)c3ccccc3CC2)cc1	WT yeast gro inh 58
O=C1NCCCC1C(=O)NCCNC(=O)C(F)(F)F (stereo not given)	none
CS(=O)(=O)N(CC(=O)NCc1ccc2c(c1)OCO2)c1ccc(Cl)cc1	WT yeast gro inh 80
CC(C)N(C(=O)Cn1cnc2cc([N+](=O)[O-])ccc2c1=O)C(C)C	none (no result: Tb MetRS inh, MPTP inh, GRIN3A LBD mod)
CCCN1CCN(C(=O)CCCNC(=O)Cn2cnc3sc(C)c(C)c3c2=O)CC1	none (no result: WT yeast gro inh)
COc1cc(NS(=O)(=O)c2cc(C(=O)NCCc3ccccn3)ccc2OC)cc(OC)c1	GRIN3A LBD mod 11 (no result: EBV gp42 block, CHOP inhibitor, WT yeast gro inh)
O=C(c1cccs1)N1CCN(c2ncc(C(F)(F)F)cc2Cl)CC1	GRIN3A LBD mod 11.1 (no result: EBV gp42 block, CHOP inhibitor, WT yeast gro inh)
Cc1cccc(Nc2nc(N)nc(CC(=O)CSc3ccc(Cl)cc3)n2)c1	none (no result: Tb MetRS inh, MPTP inh, GRIN3A LBD mod)
Cc1ccc(-c2cc3nc(-c4ccc(Br)cc4)cc(N)n3n2)cc1	GRIN3A LBD mod 39.1
COC(=O)Cn1c(=NC(=O)C(C)C)sc2c(C)cc(C)cc21	GRIN3A LBD mod 20
CCC(CC)c1nnc(NC(=O)c2ccc3ccccc3n2)s1	WT yeast gro inh 61.4
CC(=O)Nc1ccc(O)c(-c2nc3ccccc3s2)c1	none
COc1ccc2nc(SCC(=O)N(C)CC(=O)Nc3ccc(F)cc3)[nH]c2c1	none (no result: EBV gp42 block, CHOP inhibitor, WT yeast gro inh)
Cc1ccc(COC(=O)CN2C(=O)NC3(CCCCC3C)C2=O)cc1 (stereo not given)	GRIN3A LBD mod 11 (no result: EBV gp42 block, CHOP inhibitor, WT yeast gro inh)
CCN(CC)CCNC(=O)Cn1cnc2sc(C)c(S(=O)(=O)N3CC(C)CC(C)C3)c2c1=O (stereo not given)	none (no result: EBV gp42 block, CHOP inhibitor, WT yeast gro inh)
O=C(CSc1nnc(CCCN2C(=O)c3cccc4cccc(c34)C2=O)n1-c1ccccc1)NCCCN1CCOCC1	none
Cc1nc(NCCNC(=O)c2ccco2)c2c(C)c(C)sc2n1	GRIN3A LBD mod 14
O=C(c1ccco1)N(Cc1ccccc1)c1cccc([N+](=O)[O-])c1	none
O=C(N/N=C/c1ccc([N+](=O)[O-])o1)c1cn(-c2ccccc2)nc1-c1ccc(Cl)cc1	GRIN3A LBD mod 34
Cc1cc(NCc2ccccc2)nc(-c2ccccc2O)n1	CHOP inhibitor 79, WT yeast gro inh 62
O=C(O)Cn1cnc2c(OCc3ccccc3)ncnc21	none (no result: EBV gp42 block, CHOP inhibitor, WT yeast gro inh)
CC(Nc1n[nH]c(=S)[nH]c1=O)C(=O)OCc1ccccc1 (stereo not given)	none
CCN(CC)Cc1nc2c(c(=O)[nH]1)C1(CCCC1)Cc1ccccc1-2	CHOP inhibitor 84 (no result: WT yeast gro inh)
Cc1cc(-c2ccc(C)c(S(=O)(=O)NCc3ccc(Br)cc3)c2)on1	none (no result: EBV gp42 block, CHOP inhibitor, WT yeast gro inh)
Cc1nc2nc(CC(=O)O)[nH]n2c(=O)c1[N+](=O)[O-]	none (no result: WT yeast gro inh)
CC(=O)Nc1cccc(NS(=O)(=O)c2c(C)noc2C)c1	none (no result: EBV gp42 block, CHOP inhibitor, WT yeast gro inh)
COc1ccc2nc(C)cc(SCC(=O)N/N=C/c3ccc(O)c(O)c3)c2c1	none
O=C(Nc1ccc2c(c1)Cc1ccccc1-2)c1ccncc1	GRIN3A LBD mod 18
